# LEDGF integ inh: blocks HIV-1 LEDGF/p75-dependent DNA integration; TR-FRET IN-LEDGF/p75 DNA integration, Eu/Cy5; inhibition, % at 3.7 µM; 370,000 tested, 0.64% active;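 active = inhibition above the screen-wide mean plus 3 SD, cut at about 13% in these data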;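 also: signal is the Cy5 over europium emission ratio at 671 and 618 nm; 0% = plate median of compound wells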
# ABHD4 inh: inhibitors of mouse ABHD4. Q8VD66. purified mABHD4, FP-Rh probe fluorescence polarization. 370,000 tested, 0.54% active. inhibition, % at 8.92 µM;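 active = inhibition exceeding the mean over every tested compound plus 3 SD, cut at about 30% in these data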;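 also: 0% = plate median of compound wells and 100% = S159A mutant with DMSO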
#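 assay system = mABHD4 protein | compound dosing = single nominal dose of 8.92 µM, 0.89% DMSO final | read-out basis = percent inhibition of probe binding, normalized to plate controls | schedule = Enzyme–compound pre-incubation 45 min, then probe 60 min, both 25 °C | detection = fluorescence polarization, excitation 525 nm, emission 598 nm, BODIPY TMR filters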
# PRMT1 inh: blocks human protein arginine methyltransferase 1 | Q99873 | inhibition, % at 2.79 µM | recombinant PRMT1, activity-based probe fluorescence polarization | 370,000 tested, 1.3% active;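 active = inhibition above about 21% made by adding two undisclosed values, limit read from the data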
# rCAG RNA binder: r(CAG) repeat RNA binding; TO-PRO-1 dye displacement fluorescence; 370,000 tested, 1.3% active; inhibition, % at 3 µM;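 active = inhibition above the plate cutoff, the mean of all test compounds on that plate plus 3 SD, cut at about 35% in these data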;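 also: 0% = DMSO alone and 100% = 100 µM mitoxantrone as full dye displacement; higher means more dye released from RNA so lower well fluorescence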
# HTRA1 inh: HTRA1 (human) protease inhibition; Q92743; recombinant HTRA1, FP-rhodamine activity-based probe, fluorescence polarization; inhibition, % at 5.96 µM; 340,000 tested, 0.5% active; AID 504803; in the data active = inhibition above about 36%;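 also: 0% = enzyme with DMSO and 100% = wells lacking enzyme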
# DAGLB inhibitor: blocks human DAGLB lipase activity. Q8NCG7. HEK293T DAGLB membrane lysate, EnzChek fluorogenic substrate. inhibition, % at 5.17 µM. 340,000 tested, 0.059% active. AID 504411; in the data active = inhibition above about 34%;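 also: 0% = enzyme with vehicle and 100% = wells lacking enzyme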
# HTRA1 inh conf: confirmation of human HTRA1 inhibitors; shares compounds with HTRA1 inh; recombinant HTRA1, FP-rhodamine activity-based probe, fluorescence polarization; inhibition, % at 5.96 µM; 1,600 tested, 66% active;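 active = mean inhibition over three repeats above a set limit taken from the earlier primary screen, cut at about 37% in these data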;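 also: 0% = HTRA1 with DMSO and 100% = wells lacking HTRA1; inhibitors block probe binding so polarization drops and inhibition rises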
# * marks the source's active call; other numbers are inactive results; x = no result shown. Rows were chosen to be rich in hits. Some 3.2% of all compounds tested hit in one or more screens of this group.
SMILES,LEDGF integ inh,ABHD4 inh,PRMT1 inh,rCAG RNA binder,HTRA1 inh,DAGLB inhibitor,HTRA1 inh conf
COc1ccccc1N1C(=O)N(C(C)=O)C2C1Nc1ccccc1N2C (stereo unspecified),7,26,4,9,49*,2,8
O=C(O)CCc1ccc(S(=O)(=O)Nc2ccc(OCc3ccccc3)cc2)cc1,7,-15,0,23,-4,2,x
CCn1c(/C=C/c2ccc(O)c(O)c2)nc2ccccc2c1=O,5,27,4,14,59*,6,112*
COC(=O)N1CCCC1c1cccc2[nH]cc(C)c12 (stereo unspecified),1,0,3,2,x,x,x
O=C1Nc2ccccc2C1=NN1CCCCCC1,-3,3,1,2,-3,5,x
C(=Nc1cccc2c(N=Cc3ccco3)cccc12)c1ccco1,x,x,x,x,39*,2,3
COc1ccccc1Nc1ccc2c(O)cc(S(=O)(=O)O)cc2c1,36*,86*,37*,74*,69*,10,53*
COc1cc(/C=C2/SC(=O)NC2=O)ccc1OC(=O)c1ccco1,3,-23,2,13,-1,6,x
O=C(Nc1c(C(=O)N2CCOCC2)cnn1-c1ccccc1)c1ccc([N+](=O)[O-])cc1,3,-2,0,-2,2,4,x
CC1C(=O)Nc2ccccc2N1C(=O)c1ccc(Cl)c(Cl)c1 (stereo unspecified),-3,-2,2,-5,-1,0,x
c1ccc(-c2noc(CN3CCN(c4ccccc4)CC3)n2)cc1,-2,-4,1,-5,0,-10,x
Cc1ccc(C(=O)NNC(=S)NC(=O)COc2ccccc2)cc1,-3,-1,8,2,-7,-1,x
O=[N+]([O-])c1ccccc1N/N=C/c1cccc(O)c1O,-1,23,-2,19,48*,15,36
CC(C)=CCc1c(O)ccc2c1OC(c1ccc(O)c(O)c1)CC2=O (stereo unspecified),-6,13,8,11,23,2,x
CCCC(=O)NC(c1ccco1)c1cc([N+](=O)[O-])c2cccnc2c1O (stereo unspecified),7,19,18,15,50*,13,66*
CCOC(=O)C1=C(C)N(CCCC(=O)O)C(=O)NC1c1ccccc1OC(=O)c1cccs1 (stereo unspecified),-2,0,-1,0,x,x,x
CCN1CCc2c(sc(NC(=O)c3ccc(S(=O)(=O)N4CCOCC4)cc3)c2C(=O)OC)C1,-1,-4,-1,-8,38*,-1,28
CCC(=O)NC(c1cc(Cl)c2cccnc2c1O)C1CC1 (stereo unspecified),-6,1,-1,0,39*,6,51*
Nc1cccc(Nc2nc(OC(C(F)(F)F)C(F)(F)F)nc(OC(C(F)(F)F)C(F)(F)F)n2)c1,0,-15,7,-1,38*,-6,12
COc1ccc(-c2nnc3ccc(SCC(=O)Nc4cc(C)on4)nn23)cc1OC,7,-3,-5,10,1,1,x
Cc1ccc(C)c(NC(=O)c2cc(-c3cc(C)ccc3O)n[nH]2)c1,1,-2,1,16,-27,-1,x
CCC(=O)NC(c1cc(Cl)c2cccnc2c1O)C(C)C (stereo unspecified),-4,11,-3,-1,53*,8,58*
COc1ccc(/C=C2/C(=O)ON=C2c2ccccc2)cc1OC,2,4,2,6,0,9,x
CC(C)[C@H](NC(=O)c1cccc(S(=O)(=O)N2CCOCC2)c1)C(=O)OCC(=O)Nc1cccc(Br)c1,2,-15,-1,3,37*,2,37*
Cn1nnnc1N=N/C(=N/Nc1ccccc1)c1ccccc1,3,19,-1,-1,42*,17,34
O=Cc1cscc1[B-](F)(F)F,2,9,-3,4,x,x,x
CN(C)CCN1CCN(C2CN(Cc3cn(Cc4cccc(Cl)c4)nn3)S(=O)(=O)C2)CC1 (stereo unspecified),0,5,-4,2,x,x,x
Cc1noc(C)c1CSc1ccc(Br)cc1,-2,4,-3,-5,-1,-1,x
